Experimental data: article PMC8887543 (Nucleic Acids Research, 2022)

Experiments:
[1] = system: MCF-7 cells; assay: BRACO19 displacement in stained cells, confocal imaging; format: cell-based, human; details: ligand 5 μM, BRACO19 0–15 μM
In short: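 MCF-7 cells were stained with the test compound (5 μM) plus increasing BRACO19 (0–15 μM) for displacement. Images were taken by laser-scanning confocal microscopy with 488 nm excitation. A parallel solution assay followed fluorescence of the compound (5 μM) bound to nucleic acid under the same BRACO19 range.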

[2] = system: dT21 (DNA, single strand) TTTTTTTTTTTTTTTTTTTTT; assay: fluorescence light-up; details: 60 mM KCl; 10 mM Tris-HCl, pH 7.4
[3] = system: G4-DNA (c-MYC promoter, telomeric) versus other nucleic acids; assay: Selectivity screening by induced fluorescence with 20 nucleic acids; format: binding; details: 5 μM ligand, 18 μM nucleic acid, Tris–HCl pH 7.4, 60 mM KCl
In short: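 For induced-fluorescence selectivity, the test compound (5 μM) was mixed with each nucleic acid (18 μM) in 10 mM Tris–HCl (pH 7.4) with 60 mM KCl. Emission was recorded on a fluorescence spectrometer against compound alone without DNA. Samples were also viewed under 302 nm UV illumination.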

- binding [2]: weak
Compound: CN1C(=Cc2cc[n+](C)c3ccccc23)Sc2ccccc21 [TO, thiazole orange]
- Fluorescence change in stained cells after BRACO19 treatment [1]: not obvious
- Selectivity toward G4-DNA structures by induced fluorescence [3]: non-selective
